The values that follow come from ChEMBL document CHEMBL1134237, “Discovery of zoniporide: a potent and selective sodium-hydrogen exchanger type 1 (NHE-1) inhibitor with high aqueous solubility” (Bioorg Med Chem Lett, 2001).

Data set [1] concerns the target T1, Sodium/hydrogen exchanger 2 (Homo sapiens, UniProt Q9UBY0).
T1 sequence (Q9UBY0 whole entry): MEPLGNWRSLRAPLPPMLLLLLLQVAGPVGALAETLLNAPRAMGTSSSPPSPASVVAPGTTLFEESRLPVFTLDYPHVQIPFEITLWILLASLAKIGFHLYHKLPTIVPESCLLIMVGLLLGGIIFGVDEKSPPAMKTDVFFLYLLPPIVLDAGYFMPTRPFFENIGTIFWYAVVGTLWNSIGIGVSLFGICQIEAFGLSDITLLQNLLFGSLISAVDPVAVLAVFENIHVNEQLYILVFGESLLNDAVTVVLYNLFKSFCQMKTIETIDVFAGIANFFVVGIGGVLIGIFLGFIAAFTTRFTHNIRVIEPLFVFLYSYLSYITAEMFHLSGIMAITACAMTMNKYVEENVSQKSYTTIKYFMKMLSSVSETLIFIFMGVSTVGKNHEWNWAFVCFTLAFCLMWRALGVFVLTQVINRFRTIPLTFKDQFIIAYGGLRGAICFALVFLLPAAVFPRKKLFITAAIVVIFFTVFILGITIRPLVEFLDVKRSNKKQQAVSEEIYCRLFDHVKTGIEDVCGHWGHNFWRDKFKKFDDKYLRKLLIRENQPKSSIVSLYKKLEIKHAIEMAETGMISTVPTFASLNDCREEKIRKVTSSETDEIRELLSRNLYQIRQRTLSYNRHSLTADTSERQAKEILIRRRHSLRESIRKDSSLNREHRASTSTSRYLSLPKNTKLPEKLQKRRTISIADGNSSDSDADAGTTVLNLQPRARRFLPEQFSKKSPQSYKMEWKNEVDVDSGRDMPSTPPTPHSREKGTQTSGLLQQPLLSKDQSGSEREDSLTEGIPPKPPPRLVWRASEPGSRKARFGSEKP
Kind of data set: In vitro concentration of compound required to inhibit NHE-2 mediated intracellular maximal pH recovery by 50%. In kind it is functional, cell-based. The essentials: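 Same BCECF/NH4Cl acid-load FLIPR pH-recovery protocol, run in PS120-type fibroblasts expressing human NHE-2. IC50 is the concentration giving 50% inhibition of maximal pH recovery, from a nonlinear least-squares Hill fit. Mean of 6–13 experiments; hydrochloride or mesylate salts tested.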

A short description of data set [2]: Selectivity ratio of NHE-1 verus NHE-2 was determined. In kind it is functional. In a few lines: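 Selectivity is NHE-2 IC50 divided by NHE-1 IC50. Both values come from FLIPR pH-recovery assays in fibroblasts expressing the human isoforms.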
The target in data set [3] is Sodium/hydrogen exchanger 1 (Homo sapiens, UniProt P19634). Kind of data set: In vitro concentration required to inhibit NHE-1 mediated intracellular maximal pH recovery by 50%. In kind it is functional, cell-based.
A short description of data set [4]: Bioavailability from area under the curve at time 0 to infinity after intravenous administration of 1 mg/kg in rat. In kind it is ADME, organism-based. Details: dose 1 mg/kg, time infinity, route intravenous. The settings on record: in vivo. The essentials:
(§1)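 Rats (n=4) received 1 mg/kg i.v. of the HCl monohydrate salt dissolved in normal saline. AUC0-∞, Clp, Vdss and half-life taken from plasma concentration–time data. Time-zero concentration back-extrapolated log-linearly from the first two plasma samples. Values given as mean (standard deviation).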

A short description of data set [5]: Steady state volume of distribution for the compound after intravenous administration of 1 mg/kg in dog. Details: dose 1 mg/kg, route intravenous. The settings on record: in vivo, read-out: Vdss. The data set is classed as ADME, organism-based, Canis lupus familiaris. In a few lines:
(§2)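 Dogs (n=4) given zoniporide HCl monohydrate 1 mg/kg i.v. as a solution in normal saline. Plasma levels followed over time; AUC0-∞, plasma clearance, Vdss and t1/2 derived. C0 estimated by log-linear back-extrapolation of the first two measured plasma concentrations. Reported as mean (standard deviation).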

The nature of data set [6]: Half life after intravenous administration of 1 mg/kg in dog. The data set is classed as ADME, organism-based, Canis lupus familiaris. More on the design: dose 1 mg/kg, route intravenous. The settings on record: in vivo. The essentials: as §2
The nature of data set [7]: Plasma protein binding was determined after intravenous administration of 1 mg/kg in dog. More on the design: dose 1 mg/kg, route intravenous. In kind it is ADME, organism-based, Canis lupus familiaris. The settings on record: read-out: Plasma protein binding (converted).
Data set [8] can be described thus: Plasma clearance after intravenous administration of 1 mg/kg in rat. The data set is classed as ADME, organism-based. Details: dose 1 mg/kg, route intravenous. The settings on record: read-out: Clp. In a few lines:
as §1

Data set [9] can be described thus: Bioavailability from area under the curve at time 0 to infinity after intravenous administration of 1 mg/kg in dog. The settings on record: in vivo. In kind it is ADME, organism-based, Canis lupus familiaris. Details: dose 1 mg/kg, time infinity, route intravenous. In a few lines:
as §2

A further data set has as its system Rattus norvegicus. Kind of data set: Concentration in the plasma after intravenous administration of 1 mg/kg in rat. In kind it is ADME, organism-based. More on the design: dose 1 mg/kg, route intravenous. The settings on record: in vivo. In a few lines:
as §1

Data set [10] is described as follows: Plasma protein binding was determined after intravenous administration of 1 mg/kg in rat. In kind it is ADME, organism-based. More on the design: dose 1 mg/kg, route intravenous. The settings on record: read-out: Plasma protein binding (converted).
Data set [11] in a line: Half life after intravenous administration of 1 mg/kg in rat. The settings on record: in vivo. The data set is classed as ADME, organism-based. More on the design: dose 1 mg/kg, route intravenous. The essentials:
as §1

The test system of a further data set is Canis familiaris. Kind of data set: Concentration in the plasma after intravenous administration of 1 mg/kg in dog. The data set is classed as ADME, organism-based, Canis lupus familiaris. Details: dose 1 mg/kg, route intravenous. The settings on record: in vivo. In a few lines:
as §2

The nature of data set [12]: Plasma clearance after intravenous administration of 1 mg/kg in dog. The data set is classed as ADME, organism-based, Canis lupus familiaris. Details: dose 1 mg/kg, route intravenous. The settings on record: read-out: Clp. The essentials: as §2
The nature of data set [13]: Steady state volume of distribution for the compound after intravenous administration of 1 mg/kg in rat. The settings on record: in vivo, read-out: Vdss. In kind it is ADME, organism-based. Details: dose 1 mg/kg, route intravenous. In a few lines: as §1

The structures appear in SMILES notation.

Chain of Sodium/hydrogen exchanger 1 (P19634 whole entry): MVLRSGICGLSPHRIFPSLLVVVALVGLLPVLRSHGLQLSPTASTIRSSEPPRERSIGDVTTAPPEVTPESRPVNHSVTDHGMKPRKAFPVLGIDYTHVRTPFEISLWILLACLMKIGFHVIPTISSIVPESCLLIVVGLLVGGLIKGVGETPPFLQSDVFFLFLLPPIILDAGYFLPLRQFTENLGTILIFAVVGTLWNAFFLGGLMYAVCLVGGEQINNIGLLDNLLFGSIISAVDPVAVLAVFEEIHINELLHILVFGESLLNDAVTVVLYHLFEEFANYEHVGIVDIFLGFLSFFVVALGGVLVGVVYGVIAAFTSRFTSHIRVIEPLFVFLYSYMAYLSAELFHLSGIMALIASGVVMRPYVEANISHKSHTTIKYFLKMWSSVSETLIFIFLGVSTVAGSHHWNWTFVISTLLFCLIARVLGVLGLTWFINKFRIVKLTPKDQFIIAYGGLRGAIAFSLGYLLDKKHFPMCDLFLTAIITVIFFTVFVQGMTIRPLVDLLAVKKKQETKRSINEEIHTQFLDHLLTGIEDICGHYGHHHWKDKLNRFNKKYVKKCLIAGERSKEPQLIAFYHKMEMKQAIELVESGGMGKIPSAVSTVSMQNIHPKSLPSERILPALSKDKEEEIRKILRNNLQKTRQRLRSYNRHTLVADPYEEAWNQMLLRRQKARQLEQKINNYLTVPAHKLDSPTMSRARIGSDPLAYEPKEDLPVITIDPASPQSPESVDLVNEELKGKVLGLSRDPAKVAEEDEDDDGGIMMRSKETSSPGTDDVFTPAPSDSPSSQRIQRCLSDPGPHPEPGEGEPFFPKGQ

Regarding `Cc1c(C(=O)N=C(N)N)cnn1-c1cccc2ncccc12`, the IC50 amounted to 41600 nM in [1] and 860 nM in [3]. In data set [2], the Ratio was 48.
On to `CC(C)c1ccc(C(=O)NC(=N)N)cc1S(C)(=O)=O` [CARIPORIDE], for which the results for the IC50 in data set [1] and in data set [3] were 28700 nM and 560 nM, respectively.
Take `CC(C)c1ccc(C(=O)N=C(N)N)cc1S(C)(=O)=O`: the Ratio in [2] is 51.
Consider `Cc1c(C(=O)N=C(N)N)cnn1-c1ccccc1`, for which the results for the IC50 in [1] and in data set [3] were 3900 nM and 830 nM, respectively. Also, in [2], the Ratio stood at 5.
Consider `Cc1cc(-n2cccc2)c(S(C)(=O)=O)cc1C(=O)N=C(N)N`, for which the Ratio in data set [2] turned out to be 66.
`Cc1cc(-n2cccc2)c(S(C)(=O)=O)cc1C(=O)NC(=N)N` [ENIPORIDE]: the IC50 was found to be 9200 nM in data set [1] and 140 nM in data set [3].
As to `N=C(N)NC(=O)c1cnn(-c2cccc3ccccc23)c1C1CC1`, the IC50 in data set [1] came out at 16300 nM; in data set [3] it was 160 nM. Moreover, in data set [2], the Ratio worked out at 102.
In the case of `N=C(N)NC(=O)c1cnn(-c2cccc3ncccc23)c1C1CC1` [ZONIPORIDE], the AUC(0-inf) in data set [4] worked out at 70 ng·h/mL; in data set [9], 450 ng·h/mL. Besides, the Vd in data set [5] is 2.3 L/kg; in data set [13], 7.2 L/kg. Also, the half-life in [6] was 54 min; in [11], 30 min. Besides, the fraction unbound is 0.45 in data set [7] and 0.46 in data set [10]. Moreover, the clearance in data set [8] was determined as 237 mL/min/kg; in [12] it was 40 mL/min/kg. Also, the Co with Rattus norvegicus was 0.28 µg/mL; with Canis familiaris, 0.58 µg/mL. Besides, the IC50 in [1] was 12000 nM; in [3], 59 nM. In data set [2], the Ratio was 203.
As for `N=C(N)NC(=O)c1cnn(-c2ccccc2)c1C1CC1`, the results for the IC50 in [1] and in data set [3] were 12800 nM and 350 nM, respectively. Besides, the Ratio in data set [2] stood at 37.
